What was measured:
[1] = target: Cyclin-dependent kinase 2/cyclin E1 (Homo sapiens) (UniProt P24864+P24941); test: Inhibition of CDK2/Cyclin E assessed as residual activity at 10 uM after 80 mins by microplate scintillation counting; format: protein-complex assay
[2] = target: Insulin-like growth factor 1 receptor (Homo sapiens) (UniProt P08069); test: Inhibition of IGF1R assessed as residual activity at 1 uM after 80 mins by microplate scintillation counting
[3] = target: Proto-oncogene tyrosine-protein kinase receptor Ret (Homo sapiens) (UniProt P07949); test: Inhibition of RET assessed as residual activity at 1 uM after 80 mins by microplate scintillation counting
Outline: (§1)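 Kinase profiling was outsourced to a contract laboratory as a panel of 30 protein kinases. Each compound was tested at two concentrations, and residual kinase activity was recorded.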

[4] = target: Mast/stem cell growth factor receptor Kit (Homo sapiens) (UniProt P10721); test: Inhibition of KIT assessed as residual activity at 1 uM after 80 mins by microplate scintillation counting
[5] = target: Platelet-derived growth factor receptor alpha (Homo sapiens) (UniProt P16234); test: Inhibition of PDGFRalpha assessed as residual activity at 1 uM after 80 mins by microplate scintillation counting
[6] = target: Serine/threonine-protein kinase Chk2 (Homo sapiens) (UniProt O96017); test: Inhibition of CHK2 assessed as residual activity at 10 uM after 80 mins by microplate scintillation counting
[7] = target: Cyclin-dependent kinase 1/cyclin B1 (Homo sapiens) (UniProt P06493+P14635); test: Inhibition of CDK1/Cyclin B1 assessed as residual activity at 1 uM after 80 mins by microplate scintillation counting; format: protein-complex assay
[8] = target: Glycogen synthase kinase-3 beta (Homo sapiens, UniProt P49841); test: Inhibition of GSK3-beta assessed as residual activity at 10 uM after 80 mins by microplate scintillation counting
[9] = target: Vascular endothelial growth factor receptor 2 (Homo sapiens) (UniProt P35968); test: Inhibition of VEGFR2 assessed as residual activity at 10 uM after 80 mins by microplate scintillation counting; outline: as §1
[10] = target: RAF proto-oncogene serine/threonine-protein kinase (Homo sapiens) (UniProt P04049); test: Inhibition of RAF1 assessed as residual activity at 1 uM after 80 mins by microplate scintillation counting; outline: as §1
[11] = target: Cyclin-dependent kinase 5/CDK5 activator 1 (Homo sapiens) (UniProt Q00535+Q15078); test: Inhibition of CDK5/p35 assessed as residual activity at 1 uM after 80 mins by microplate scintillation counting; format: protein-complex assay
[12] = target: Tyrosine-protein kinase ABL1 (Homo sapiens) (UniProt P00519); test: Inhibition of ABL1 assessed as residual activity at 1 uM after 80 mins by microplate scintillation counting
[13] = target: Aurora kinase A (Homo sapiens) (UniProt O14965); test: Inhibition of Aurora A assessed as residual activity at 10 uM after 80 mins by microplate scintillation counting
[14] = target: Muscle, skeletal receptor tyrosine-protein kinase (Homo sapiens) (UniProt O15146); test: Inhibition of MUSK assessed as residual activity at 10 uM after 80 mins by microplate scintillation counting
[15] = target: RAF proto-oncogene serine/threonine-protein kinase (Homo sapiens) (UniProt P04049); test: Inhibition of RAF1 assessed as residual activity at 10 uM after 80 mins by microplate scintillation counting; outline: as §1
[16] = target: Proto-oncogene tyrosine-protein kinase Src (Homo sapiens) (UniProt P12931); test: Inhibition of SRC assessed as residual activity at 10 uM after 80 mins by microplate scintillation counting; outline: as §1
[17] = target: Tyrosine-protein kinase JAK2 (Homo sapiens) (UniProt O60674); test: Inhibition of JAK2 assessed as residual activity at 10 uM after 80 mins by microplate scintillation counting
[18] = target: Vascular endothelial growth factor receptor 3 (Homo sapiens) (UniProt P35916); test: Inhibition of VEGFR3 assessed as residual activity at 10 uM after 80 mins by microplate scintillation counting; outline: as §1
[19] = target: Proto-oncogene tyrosine-protein kinase Src (Homo sapiens) (UniProt P12931); test: Inhibition of SRC assessed as residual activity at 1 uM after 80 mins by microplate scintillation counting; outline: as §1
[20] = target: Tyrosine-protein kinase Fgr (Homo sapiens) (UniProt P09769); test: Inhibition of FGR assessed as residual activity at 10 uM after 80 mins by microplate scintillation counting
[21] = target: Insulin-like growth factor 1 receptor (Homo sapiens) (UniProt P08069); test: Inhibition of IGF1R assessed as residual activity at 10 uM after 80 mins by microplate scintillation counting
[22] = target: Muscle, skeletal receptor tyrosine-protein kinase (Homo sapiens) (UniProt O15146); test: Inhibition of MUSK assessed as residual activity at 1 uM after 80 mins by microplate scintillation counting
[23] = target: Epidermal growth factor receptor (Homo sapiens) (UniProt P00533); test: Inhibition of EGFR assessed as residual activity at 1 uM after 80 mins by microplate scintillation counting
[24] = target: Mast/stem cell growth factor receptor Kit (Homo sapiens) (UniProt P10721); test: Inhibition of KIT assessed as residual activity at 10 uM after 80 mins by microplate scintillation counting
[25] = target: Aurora kinase B (Homo sapiens) (UniProt Q96GD4); test: Inhibition of Aurora B assessed as residual activity at 1 uM after 80 mins by microplate scintillation counting
[26] = target: Cyclin-dependent kinase 4/cyclin D1 (Homo sapiens) (UniProt P11802+P24385); test: Inhibition of CDK4/Cyclin D1 assessed as residual activity at 1 uM after 80 mins by microplate scintillation counting; format: protein-complex assay
[27] = target: Serine/threonine-protein kinase B-raf (Homo sapiens) (UniProt P15056); test: Inhibition of B-Raf assessed as residual activity at 1 uM after 80 mins by microplate scintillation counting
[28] = target: Serine/threonine-protein kinase Chk2 (Homo sapiens) (UniProt O96017); test: Inhibition of CHK2 assessed as residual activity at 1 uM after 80 mins by microplate scintillation counting

Mast/stem cell growth factor receptor Kit (Homo sapiens), sequence (P10721 whole entry): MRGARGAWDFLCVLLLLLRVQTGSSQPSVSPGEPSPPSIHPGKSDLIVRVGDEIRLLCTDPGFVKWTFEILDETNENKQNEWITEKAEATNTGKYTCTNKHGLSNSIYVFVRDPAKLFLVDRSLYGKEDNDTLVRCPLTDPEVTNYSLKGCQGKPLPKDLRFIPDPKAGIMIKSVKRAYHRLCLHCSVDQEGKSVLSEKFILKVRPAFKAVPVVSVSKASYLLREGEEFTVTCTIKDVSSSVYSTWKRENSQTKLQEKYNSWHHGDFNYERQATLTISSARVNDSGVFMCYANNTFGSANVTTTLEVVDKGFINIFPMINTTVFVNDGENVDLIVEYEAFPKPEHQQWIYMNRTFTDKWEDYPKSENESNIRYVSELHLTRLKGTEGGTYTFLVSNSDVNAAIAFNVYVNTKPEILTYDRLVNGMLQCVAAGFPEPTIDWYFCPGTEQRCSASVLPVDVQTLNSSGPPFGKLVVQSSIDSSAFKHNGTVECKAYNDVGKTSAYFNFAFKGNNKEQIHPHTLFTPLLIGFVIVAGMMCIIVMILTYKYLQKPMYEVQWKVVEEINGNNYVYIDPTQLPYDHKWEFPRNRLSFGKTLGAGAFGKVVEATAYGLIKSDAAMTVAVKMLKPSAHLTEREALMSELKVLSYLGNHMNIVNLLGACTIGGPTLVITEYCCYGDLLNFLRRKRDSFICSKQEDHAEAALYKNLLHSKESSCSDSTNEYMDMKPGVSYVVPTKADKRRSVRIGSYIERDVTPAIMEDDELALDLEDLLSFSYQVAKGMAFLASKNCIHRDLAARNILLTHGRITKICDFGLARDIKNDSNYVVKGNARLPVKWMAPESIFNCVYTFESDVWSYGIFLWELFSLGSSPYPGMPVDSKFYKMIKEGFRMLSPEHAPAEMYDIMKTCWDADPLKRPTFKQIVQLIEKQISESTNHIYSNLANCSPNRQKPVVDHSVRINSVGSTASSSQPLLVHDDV
Serine/threonine-protein kinase Chk2 (Homo sapiens), sequence (O96017 whole entry): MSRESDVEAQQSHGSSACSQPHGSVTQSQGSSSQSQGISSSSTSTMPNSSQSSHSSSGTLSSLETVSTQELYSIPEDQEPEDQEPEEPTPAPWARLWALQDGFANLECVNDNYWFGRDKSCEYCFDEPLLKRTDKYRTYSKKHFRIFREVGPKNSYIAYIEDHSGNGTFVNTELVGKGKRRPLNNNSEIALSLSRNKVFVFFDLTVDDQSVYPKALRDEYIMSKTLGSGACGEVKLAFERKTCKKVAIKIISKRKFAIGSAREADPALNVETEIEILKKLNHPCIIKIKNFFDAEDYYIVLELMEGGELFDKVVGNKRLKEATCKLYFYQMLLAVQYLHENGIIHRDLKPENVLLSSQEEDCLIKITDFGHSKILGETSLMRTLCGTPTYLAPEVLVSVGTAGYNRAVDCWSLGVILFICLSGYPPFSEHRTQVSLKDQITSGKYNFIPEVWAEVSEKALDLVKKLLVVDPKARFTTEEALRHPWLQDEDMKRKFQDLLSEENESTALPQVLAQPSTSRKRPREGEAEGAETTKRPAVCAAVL
RAF proto-oncogene serine/threonine-protein kinase (Homo sapiens), sequence (P04049 whole entry): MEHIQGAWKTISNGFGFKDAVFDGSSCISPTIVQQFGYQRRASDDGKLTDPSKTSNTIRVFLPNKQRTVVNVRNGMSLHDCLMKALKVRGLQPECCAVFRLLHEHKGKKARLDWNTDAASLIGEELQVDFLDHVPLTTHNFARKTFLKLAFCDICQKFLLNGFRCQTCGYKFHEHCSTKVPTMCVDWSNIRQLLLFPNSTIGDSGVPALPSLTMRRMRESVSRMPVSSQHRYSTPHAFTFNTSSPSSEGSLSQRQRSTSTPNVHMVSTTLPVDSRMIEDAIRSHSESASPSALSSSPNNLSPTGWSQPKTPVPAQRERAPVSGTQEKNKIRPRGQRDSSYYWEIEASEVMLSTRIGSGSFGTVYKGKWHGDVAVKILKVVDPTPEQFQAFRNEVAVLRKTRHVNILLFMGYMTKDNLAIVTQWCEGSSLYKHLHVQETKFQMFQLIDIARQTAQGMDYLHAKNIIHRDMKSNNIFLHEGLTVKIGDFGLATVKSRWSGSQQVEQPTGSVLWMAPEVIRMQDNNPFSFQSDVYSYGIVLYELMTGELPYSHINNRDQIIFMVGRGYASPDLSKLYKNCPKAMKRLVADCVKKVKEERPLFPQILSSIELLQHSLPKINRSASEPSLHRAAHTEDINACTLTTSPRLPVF
Proto-oncogene tyrosine-protein kinase Src (Homo sapiens), sequence (P12931 2-536 limits assumed): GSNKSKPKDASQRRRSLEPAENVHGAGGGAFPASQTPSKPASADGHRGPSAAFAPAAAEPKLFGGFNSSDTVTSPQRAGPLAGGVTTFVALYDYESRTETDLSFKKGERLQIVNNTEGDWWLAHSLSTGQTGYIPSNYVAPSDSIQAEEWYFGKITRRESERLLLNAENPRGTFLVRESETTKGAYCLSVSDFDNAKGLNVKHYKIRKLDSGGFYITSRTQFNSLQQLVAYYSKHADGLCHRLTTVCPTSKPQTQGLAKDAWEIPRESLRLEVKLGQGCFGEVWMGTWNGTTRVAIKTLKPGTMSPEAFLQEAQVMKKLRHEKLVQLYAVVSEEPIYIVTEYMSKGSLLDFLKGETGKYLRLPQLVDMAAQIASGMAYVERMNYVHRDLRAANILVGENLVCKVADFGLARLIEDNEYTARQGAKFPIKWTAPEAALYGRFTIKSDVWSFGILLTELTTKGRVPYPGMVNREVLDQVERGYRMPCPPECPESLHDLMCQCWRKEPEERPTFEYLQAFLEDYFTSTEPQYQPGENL
Muscle, skeletal receptor tyrosine-protein kinase (Homo sapiens), sequence (O15146 whole entry): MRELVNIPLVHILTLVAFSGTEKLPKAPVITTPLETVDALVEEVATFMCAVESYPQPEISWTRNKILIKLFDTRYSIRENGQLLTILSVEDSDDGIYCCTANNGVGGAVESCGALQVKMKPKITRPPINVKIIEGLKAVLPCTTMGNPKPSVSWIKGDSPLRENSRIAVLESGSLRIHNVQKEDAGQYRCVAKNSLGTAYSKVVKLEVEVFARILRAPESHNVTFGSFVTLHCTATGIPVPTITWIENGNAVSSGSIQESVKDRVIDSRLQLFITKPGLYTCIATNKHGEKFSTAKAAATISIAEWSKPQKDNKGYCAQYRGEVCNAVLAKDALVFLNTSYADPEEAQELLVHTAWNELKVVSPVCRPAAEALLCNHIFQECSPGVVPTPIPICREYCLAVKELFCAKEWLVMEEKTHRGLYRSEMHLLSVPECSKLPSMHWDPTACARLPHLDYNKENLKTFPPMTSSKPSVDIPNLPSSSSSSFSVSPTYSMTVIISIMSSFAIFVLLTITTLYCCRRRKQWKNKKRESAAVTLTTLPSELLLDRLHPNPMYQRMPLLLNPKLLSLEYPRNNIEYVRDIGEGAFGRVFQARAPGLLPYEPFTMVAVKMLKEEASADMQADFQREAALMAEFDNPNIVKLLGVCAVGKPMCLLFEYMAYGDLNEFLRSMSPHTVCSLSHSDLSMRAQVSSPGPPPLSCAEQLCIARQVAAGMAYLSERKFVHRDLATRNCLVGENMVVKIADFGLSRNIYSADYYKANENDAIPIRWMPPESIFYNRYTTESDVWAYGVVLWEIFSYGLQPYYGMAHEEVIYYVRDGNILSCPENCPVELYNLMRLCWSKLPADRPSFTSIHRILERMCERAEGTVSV
Insulin-like growth factor 1 receptor (Homo sapiens), sequence (P08069 31-736 limits assumed): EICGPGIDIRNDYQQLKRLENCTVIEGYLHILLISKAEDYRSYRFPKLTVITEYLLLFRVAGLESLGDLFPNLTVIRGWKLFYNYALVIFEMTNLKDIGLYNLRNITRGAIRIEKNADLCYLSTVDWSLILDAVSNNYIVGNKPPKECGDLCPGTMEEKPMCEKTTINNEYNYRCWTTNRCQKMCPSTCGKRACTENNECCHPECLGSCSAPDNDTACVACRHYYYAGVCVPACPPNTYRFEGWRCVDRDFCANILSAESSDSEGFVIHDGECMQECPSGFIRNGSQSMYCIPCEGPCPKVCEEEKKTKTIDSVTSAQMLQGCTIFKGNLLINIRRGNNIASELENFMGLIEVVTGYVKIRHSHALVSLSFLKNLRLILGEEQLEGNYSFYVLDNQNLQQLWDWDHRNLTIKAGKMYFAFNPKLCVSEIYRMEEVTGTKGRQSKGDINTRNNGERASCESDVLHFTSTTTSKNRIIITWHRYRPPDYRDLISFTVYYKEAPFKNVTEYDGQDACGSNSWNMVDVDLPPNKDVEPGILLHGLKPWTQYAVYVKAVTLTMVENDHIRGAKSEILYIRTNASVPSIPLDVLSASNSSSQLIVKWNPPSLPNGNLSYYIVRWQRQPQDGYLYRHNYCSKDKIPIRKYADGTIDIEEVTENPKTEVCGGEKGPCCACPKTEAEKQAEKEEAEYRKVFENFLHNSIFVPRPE
Insulin-like growth factor 1 receptor (Homo sapiens), sequence (P08069 741-1367 limits assumed): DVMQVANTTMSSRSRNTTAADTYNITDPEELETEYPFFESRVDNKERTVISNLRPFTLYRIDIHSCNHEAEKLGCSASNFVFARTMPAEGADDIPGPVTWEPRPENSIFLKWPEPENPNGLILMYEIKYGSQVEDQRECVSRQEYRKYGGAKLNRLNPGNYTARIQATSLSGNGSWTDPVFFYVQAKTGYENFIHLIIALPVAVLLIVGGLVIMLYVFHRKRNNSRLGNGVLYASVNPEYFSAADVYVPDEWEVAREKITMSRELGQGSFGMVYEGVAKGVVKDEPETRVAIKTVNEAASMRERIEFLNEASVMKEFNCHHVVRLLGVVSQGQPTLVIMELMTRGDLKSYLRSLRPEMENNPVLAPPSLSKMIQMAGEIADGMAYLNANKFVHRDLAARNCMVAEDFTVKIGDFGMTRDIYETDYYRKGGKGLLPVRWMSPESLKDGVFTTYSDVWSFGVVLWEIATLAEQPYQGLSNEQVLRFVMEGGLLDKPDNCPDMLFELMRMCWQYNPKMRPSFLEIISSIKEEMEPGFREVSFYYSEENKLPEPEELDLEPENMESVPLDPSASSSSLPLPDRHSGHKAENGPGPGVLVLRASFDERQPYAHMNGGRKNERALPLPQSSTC

SMILES: CN1CCN(c2ccc(NC(=O)c3ccc4c(c3)/C(=C3/Nc5ccccc5C3=O)C(=O)N4)cc2)CC1
- Activity [1]: 14%
- Activity [2]: 102%
- Activity [3]: 78%
- Activity [4]: 98%
- Activity [5]: 94%
- Activity [6]: 69%
- Activity [7]: 79%
- Activity [8]: 6%
- Activity [9]: 65%
- Activity [10]: 94%
- Activity [11]: 53%
- Activity [12]: 88%
- Activity [13]: 63%
- Activity [14]: 31%
- Activity [15]: 53%
- Activity [16]: 271%
- Activity [17]: 48%
- Activity [18]: 37%
- Activity [19]: 132%
- Activity [20]: < 50%
- Activity [21]: 103%
- Activity [22]: 81%
- Activity [23]: 99%
- Activity [24]: 129%
- Activity [25]: 98%
- Activity [26]: 64%
- Activity [27]: 103%
- Activity [28]: 90%

— ChEMBL document CHEMBL1165969, “Synthesis and cytotoxicity of novel indirubin-5-carboxamides” (Bioorg Med Chem, 2010)
